These results are taken from ChEMBL document CHEMBL3286295, “Discovery of HDAC inhibitors with potent activity against multiple malaria parasite life cycle stages” (Eur J Med Chem, 2014).

Data set [1] can be described thus: Cytotoxicity against erythrocytes (unknown origin). To be noted: Erythrocyte. The format is cell-based.
In data set [2] the test system is Plasmodium falciparum. Kind of data set: Antimalarial activity against Plasmodium falciparum infected in human erythrocytes after 72 hrs. It is filed as functional, organism-based.
Data set [3] is described as follows: Selectivity index, ratio of IC50 for human mammalian cells to IC50 for Plasmodium falciparum. It is filed as toxicity. The settings on record: mammalian cells (cell line not named), read-out: Ratio IC50. The gist of the method: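 Ratio of HepG2 IC50 to P. falciparum 3D7 IC50. HepG2 toxicity assay: uninfected HepG2-A16-CD81EGFP cells treated as in the liver-stage assay, with medium instead of sporozoites, for 48 h. ATP measured by luminescence vs DMSO-treated cells. IC50 by four-parameter regression.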

For data set [4], the system named is Plasmodium berghei. The data set is described as follows: microbe, parasite or virus in culture. It is filed as functional, organism-based. To be noted: HepG2.
A short description of data set [5]: Cytotoxicity against human mammalian cells after 72 to 96 hrs by MTT assay. The format is cell-based.
Data set [6] relates to Plasmodium falciparum. The data set is described as follows: Inhibition of histone deacetylase in Plasmodium falciparum nuclear lysates at 1 uM by fluorescence assay. A digest of the protocol:
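Nuclear protein lysates prepared from trophozoite-stage P. falciparum with a nuclear extraction kit, tested at 1 μM compound in a fluorometric HDAC assay kit. Percent inhibition vs controls, mean (±SD) of two independent assays, each in duplicate.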

The test system of data set [7] is Plasmodium falciparum 3D7. The data set is described as follows: Inhibition of HDAC in Plasmodium falciparum 3D7 trophozoites assessed as histone H4 hyperacetylation level at 500 nM after 3 hrs by Western blotting analysis relative to control. The gist of the method: (§1)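 Synchronous trophozoite-stage 3D7 parasites incubated 3 h with 500 nM compound or 0.05% DMSO vehicle. Vehicle samples taken at 0 and 3 h. Saponin lysis and PBS washing, then 15% SDS-PAGE and immunoblotting. Anti-RAP2 monoclonal used as loading control; infrared fluorescent secondary detection.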
For orientation: In western blotting, separated proteins are transferred to a membrane and probed.

Data set [8] relates to Plasmodium falciparum 3D7. The data set is described as follows: Inhibition of HDAC in Plasmodium falciparum 3D7 trophozoites assessed as histone H3 hyperacetylation level at 500 nM after 3 hrs by Western blotting analysis relative to control. A digest of the protocol: as §1
The subject of data set [9] is Plasmodium falciparum. The data set is described as follows: Inhibition of Plasmodium falciparum recombinant histone deacetylase1 using HDAC substrate 3 as substrate at 1 uM by fluorescence assay. A digest of the protocol: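 Recombinant PfHDAC1 tested at 1 μM compound in a fluorometric HDAC assay kit with Fluorogenic HDAC substrate 3. Percent inhibition vs controls, mean (±SD) of two independent assays, each in duplicate.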

Data set [10] can be described thus: Selectivity index, ratio of IC50 for mouse RAW cells to IC50 for Plasmodium falciparum. It is filed as toxicity, cell-based. To be noted: read-out: Ratio IC50.
The test system of the next data set is RAW. Kind of data set: Cytotoxicity against mouse RAW cells by MTT assay. The format is cell-based. For orientation: Tetrazolium dyes change colour on reduction, which living cells bring about.
The test system of data set [11] is Plasmodium falciparum. Kind of data set: Antimalarial activity against asexual blood stage of Plasmodium falciparum 3D7 infected in human serum assessed as [3H]hypoxanthine incorporation incubated for 48 hrs prior to 3H]hypoxanthine addition measured after 24 hrs by liquid scintillation counting analysis. It is filed as functional, organism-based. To be noted: 3D7, Serum. A digest of the protocol:
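Synchronous ring-stage parasites (0.25% parasitaemia, 2.5% haematocrit) in RPMI 1640 with 10% heat-inactivated human serum, exposed to serially diluted compound for 48 h at 37°C. [3H]-hypoxanthine (0.5 μCi/well) then added for a further 24 h and counted by liquid scintillation. Inhibition is relative to 0.5% DMSO controls. IC50 by log-linear interpolation, mean (±SD) of three independent experiments, each in triplicate wells.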

Data set [12] concerns Plasmodium falciparum. Kind of data set: Antimalarial activity against late stage gametocyte stage of Plasmodium falciparum NF54 after 72 hrs. The format is functional, organism-based. The settings on record: NF54, 72 h. A digest of the protocol: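 Stage IV gametocytes of NF54-pfs16-GFP, magnetically isolated day 8 post induction, 33,000 per well. Incubated 72 h with compound under 5% CO2/5% O2/80% N2, then overnight with Mitotracker Red CM-H2XRos (0.07 ug/ml). IC50 by sigmoidal variable-slope fit, mean ±SD, two experiments in duplicate.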

A short description of data set [13]: Selectivity index, ratio of IC50 for human HepG2 cells to IC50 for exo-erythrocytic form of Plasmodium berghei.
Data set [14] has as its system Plasmodium berghei. The data set is described as follows: Antimalarial activity against exo-erythrocytic form of Plasmodium berghei infected in human HepG2 cells after 48 hrs. To be noted: HepG2, 48 h. It is filed as functional, organism-based. The gist of the method: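 HepG2-A16-CD81EGFP cells seeded 20–26 h before infection and given compound 18 h before infection (0.5% final DMSO). Infected with 1×10^3 luciferase-expressing P. berghei sporozoites per well, spun 3 min at 330xg, 37°C, then incubated 48 h at 37°C in 5% CO2. Read by luminescence. IC50 by four-parameter variable-slope nonlinear regression.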

A further data set deals with HepG2. Kind of data set: Cytotoxicity against human HepG2 cells after 48 hrs. The format is ADME, cell-based. The settings on record: HepG2, 48 h.
Data set [15] is described as follows: Selectivity index, ratio of IC50 for human HepG2 cells to IC50 for asexual blood stage of Plasmodium falciparum 3D7.
Data set [16] can be described thus: Selectivity index, ratio of IC50 for human HepG2 cells to IC50 for late stage gametocyte stage of Plasmodium falciparum NF54. The format is toxicity, cell-based. To be noted: read-out: Ratio IC50.

SMILES strings stand for the structures. Calls of active or inactive are those of the source. The calls are words filed in the database; no cut-off is given here.

In general, IC50 refers to the point on the concentration scale where inhibition reaches its midpoint. With `O=C(/C=C/c1ccccc1)N[C@@H](CCCCCC(=O)NO)C(=O)Nc1cccc2cccnc12`, in data set [1], the half-inhibitory concentration (IC50) came to 1240 nM.
Regarding `CCCCc1nc2cc(/C=C/C(=O)NO)ccc2n1CCN(CC)CC` [PRACINOSTAT], the 50% inhibitory concentration (IC50) was 80 nM in the data set on Plasmodium falciparum [2], 150 nM in the data set with Plasmodium berghei [4] and above 800 nM in data set [5]. Also, the selectivity ratio in [3] is above 4.
Broadly, the inhibition is the relative decrease from the control value, in per cent. Regarding `CC(/C=C/C(=O)NO)=C\[C@@H](C)C(=O)c1ccc(N(C)C)cc1` [TRICHOSTATIN], the inhibition amounted to 78.1% in the data set with Plasmodium falciparum [6] and 93.3% in the data set on Plasmodium falciparum [9]. Besides, the inhibition result in data set [7] and in data set [8] was “Active” in each case. For the same molecule, in data set [1], inhibition was half-maximal at 200 nM (IC50).
For the molecule `Nc1cccc(-c2csc(NC(=O)CCCCCCC(=O)NO)n2)c1`, in data set [10], the selectivity ratio stood at 333. Moreover, the IC50 in the data set on RAW turned out to be 600 nM.
For the molecule `O=C(CCCCCCC(=O)Nc1ccccc1)NO` [VORINOSTAT], the half-maximal inhibitory concentration (IC50) in [1] was above 2200 nM.
For the molecule `O=C(CCCCCONC(=O)c1ccc(-c2ccccc2)cc1)NO`, the IC50 was 160 nM in the data set with Plasmodium falciparum [11], 500 nM in the data set with Plasmodium falciparum [12], 1830 nM with Plasmodium berghei [14] and 10200 nM in the data set on HepG2. Moreover, the selectivity ratio was 6 in data set [13], 64 in data set [15] and 20 in [16]. Also, the values for the inhibition in the data set on Plasmodium falciparum [6] and in the data set with Plasmodium falciparum [9] were 89.3% and 64.2%, respectively. For the same molecule, the inhibition result in [7] and in [8] was “Active” throughout.
